Here are results for seven compounds from ChEMBL document CHEMBL4368886, “Design, synthesis, and biological activity of novel ammonium salts containing sterically hindered phenolic fragment and phosphoryl group” (Medchemcomm, 2018).

SMILES strings stand for the structures. In brackets after ≈: the same amount, converted by molar mass. Activity calls are given as the source filed them. The rule behind the calls is not given here.

For orientation: MIC means the lowest concentration found to suppress growth.

Assay [1] deals with Staphylococcus aureus. Put plainly: Antimicrobial activity against Staphylococcus aureus 209p measured every 24 hrs for 5 days by two-fold serial dilution method. The format is functional.
Assay [2] relates to Trichophyton mentagrophytes. Put plainly: Antimicrobial activity against Trichophyton mentagrophytes var. gypseum 1773 measured after 14 days by two-fold serial dilution method. The format is functional.
The subject of assay [3] is Bacillus cereus. Put plainly: Bactericidal activity against Bacillus cereus ATCC 8035 measured after 4 hrs. In kind it is functional. Particulars: ATCC 8035, 4 h. Put shortly: (§1)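 Microbicidal (bactericidal/fungicidal) concentration, killing of microbial cells, determined per literature procedures; tests in duplicate, repeated twice.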
For assay [4], the system named is Aspergillus niger. The assay can be described thus: Antimicrobial activity against Aspergillus niger BKMF-1119 measured after 14 days by two-fold serial dilution method. The format is functional, organism-based.
Assay [5] deals with Pseudomonas aeruginosa. The assay can be described thus: Bactericidal activity against Pseudomonas aeruginosa ATCC 9027 measured after 4 hrs. The format is functional. Put shortly:
as §1

The subject of assay [6] is Pseudomonas aeruginosa. Put plainly: Antimicrobial activity against Pseudomonas aeruginosa ATCC 9027 measured every 24 hrs for 5 days by two-fold serial dilution method. The format is functional.
Assay [7] has as its system Candida albicans. Put plainly: Bactericidal activity against Candida albicans 855-653 measured after 4 hrs. The format is functional. Put shortly:
as §1

Assay [8] deals with Trichophyton mentagrophytes var. granulosum. Put plainly: Bactericidal activity against Trichophyton mentagrophytes var. granulosum 1773 measured after 4 hrs. The format is functional. Put shortly: as §1
The subject of assay [9] is Escherichia coli. Put plainly: Antimicrobial activity against Escherichia coli CDC F-50 measured every 24 hrs for 5 days by two-fold serial dilution method. In kind it is functional.
Assay [10] concerns Bacillus cereus. The assay can be described thus: Antimicrobial activity against Bacillus cereus ATCC 8035 measured every 24 hrs for 5 days by two-fold serial dilution method. In kind it is functional.
Assay [11] deals with Aspergillus niger. The assay can be described thus: Bactericidal activity against Aspergillus niger BKMF-1119 measured after 4 hrs. In kind it is functional, organism-based. Put shortly:
as §1

For assay [12], the system named is Escherichia coli. The assay can be described thus: Bactericidal activity against Escherichia coli CDC F-50 measured after 4 hrs. The format is functional. Put shortly:
as §1

The subject of assay [13] is Staphylococcus aureus. The assay can be described thus: Bactericidal activity against Staphylococcus aureus 209p measured after 4 hrs. In kind it is functional. The method in brief:
as §1

For assay [14], the system named is Candida albicans. Put plainly: Antimicrobial activity against Candida albicans 855-653 measured after 14 days by two-fold serial dilution method. In kind it is functional. Particulars: 855-653, 336 h.

With `CC(C)OP(=O)(OC(C)C)C(NCC[N+](C)(C)Cc1ccccc1)c1cc(C(C)(C)C)c(O)c(C(C)(C)C)c1` (stereo unspecified), the MIC against Staphylococcus aureus [1] is 24.3 µM; against Bacillus cereus [3], 48.8 µM; in the assay with Bacillus cereus [10] it was 48.8 µM; with Staphylococcus aureus [13] it was 97.3 µM; against Candida albicans [14], 195 µM. Besides, the MIC entry (in [2]; in the assay with Aspergillus niger [4]; in the assay with Pseudomonas aeruginosa [5]; in the assay on Pseudomonas aeruginosa [6]; with Candida albicans [7]; in assay [8]) was “inactive” in each case. Further, the MIC result in the assay with Escherichia coli [9], in the assay on Aspergillus niger [11] and with Escherichia coli [12] was “inactive” in each case.
With `CCCCCCCCCCCC[N+](C)(C)CCNC(=O)CCc1cc(C(C)(C)C)c(O)c(C(C)(C)C)c1`, the MIC was 52.4 µM with Staphylococcus aureus [1]; 419 µM with Bacillus cereus [3]; 419 µM against Candida albicans [7] (855-653, 4 h); 419 µM against Bacillus cereus [10]; 52.4 µM in the assay with Staphylococcus aureus [13]; 419 µM against Candida albicans [14]. The MIC entry (in assay [2]; in the assay with Aspergillus niger [4]; in the assay with Pseudomonas aeruginosa [5]; in the assay on Pseudomonas aeruginosa [6]; in assay [8]; in the assay on Escherichia coli [9]) was “inactive” throughout. For the same compound, the MIC result in the assay with Aspergillus niger [11] and in the assay on Escherichia coli [12] was “inactive” in each case.
Regarding `CCCCCCCCCC[N+](C)(C)CCNC(=O)CCc1cc(C(C)(C)C)c(O)c(C(C)(C)C)c1`, the minimum inhibitory concentration (MIC) against Staphylococcus aureus [1] came out at 1.6 µM; against Bacillus cereus [3], 55 µM; with Pseudomonas aeruginosa [5] (ATCC 9027, 4 h) it was 55 µM; in the assay on Pseudomonas aeruginosa [6] it was 27.4 µM; in the assay on Candida albicans [7] (855-653, 4 h) it was 6.9 µM; against Escherichia coli [9], 27.4 µM. For the same compound, the MIC in the assay with Bacillus cereus [10] was determined as 6.8 µM; with Escherichia coli [12] (CDC F-50, 4 h), 55 µM; in the assay on Staphylococcus aureus [13], 1.6 µM; with Candida albicans [14], 3.3 µM. The MIC entry (in assay [2]; in the assay with Aspergillus niger [4]; in [8]; with Aspergillus niger [11]) was “inactive” each time.
As for `CCCCCCCCCCCC[N+](C)(C)CCNC(c1cc(C(C)(C)C)c(O)c(C(C)(C)C)c1)P(=O)(OCC)OCC` (stereo unspecified), the MIC with Staphylococcus aureus [1] came out at 45.2 µM; in the assay on Bacillus cereus [3], 361 µM; in the assay with Candida albicans [7] (855-653, 4 h) it was 45.2 µM; in the assay with Bacillus cereus [10], 361 µM; against Staphylococcus aureus [13], 45.2 µM; against Candida albicans [14], 45.2 µM. Besides, the MIC result (in assay [2]; with Aspergillus niger [4]; with Pseudomonas aeruginosa [5]; with Pseudomonas aeruginosa [6]; in [8]; in the assay on Escherichia coli [9]) was “inactive” each time. The MIC entry with Aspergillus niger [11] and in the assay on Escherichia coli [12] was “inactive” throughout.
For the compound `CC[N+](C)(C)CCNC(c1cc(C(C)(C)C)c(O)c(C(C)(C)C)c1)P(=O)(OC(C)C)OC(C)C` (stereo unspecified), the MIC against Staphylococcus aureus [1] amounted to 108 µM; in the assay with Bacillus cereus [3], 216 µM; in the assay on Bacillus cereus [10], 216 µM; against Staphylococcus aureus [13], 108 µM; against Candida albicans [14], 432 µM. The MIC result (in assay [2]; in the assay on Aspergillus niger [4]; in the assay on Pseudomonas aeruginosa [5]; in the assay on Pseudomonas aeruginosa [6]; with Candida albicans [7]; in [8]) was “inactive” each time. Also, the MIC entry with Escherichia coli [9], in the assay on Aspergillus niger [11] and in the assay on Escherichia coli [12] was “inactive” throughout.
On to `O=C(N[C@H](CO)[C@H](O)c1ccc([N+](=O)[O-])cc1)C(Cl)Cl` [CHLORAMPHENICOL], for which the figures for the MIC with Staphylococcus aureus [1], in the assay on Escherichia coli [9] and against Bacillus cereus [10] were 193 µM (≈ 62.4 µg/mL), 386 µM (≈ 125 µg/mL) and 193 µM (≈ 62.4 µg/mL), respectively.
For the compound `CCn1cc(C(=O)O)c(=O)c2cc(F)c(N3CCNCC3)cc21` [NORFLOXACIN], the minimal inhibitory concentration (MIC) against Staphylococcus aureus [1] amounted to 7.5 µM (≈ 2.4 µg/mL); in the assay on Bacillus cereus [3] it was 50 µM (≈ 16 µg/mL); against Pseudomonas aeruginosa [5] (ATCC 9027, 4 h), 48.8 µM (≈ 15.6 µg/mL); with Pseudomonas aeruginosa [6], 9.4 µM (≈ 3 µg/mL); with Escherichia coli [9] it was 4.7 µM (≈ 1.5 µg/mL); in the assay with Bacillus cereus [10] it was 25 µM (≈ 7.98 µg/mL). Further, the minimal inhibitory concentration (MIC) amounted to 4.7 µM (≈ 1.5 µg/mL) with Escherichia coli [12] (CDC F-50, 4 h) and 7.5 µM (≈ 2.4 µg/mL) in the assay on Staphylococcus aureus [13].
